Reference: ChEMBL document CHEMBL4270541, “Synthesis and antimicrobial evaluation of amino sugar-based naphthoquinones and isoquinoline-5,8-diones and their halogenated compounds” (Eur J Med Chem, 2018)
In brackets after ≈: the same amount, converted by molar mass. Activity calls are given as the source filed them. No cut-off for these calls is given here.

Experiments:
[1] = test system: Enterococcus faecalis; assay: Antimicrobial activity against Enterococcus faecalis INCQS 00234 ATCC 29212 assessed as zone of inhibition at 5 mg/ml after 18 to 24 hrs by disc diffusion method; assay type: functional; conditions: ATCC 29212 INCQS 00234, read-out: IZ
[2] = test system: Staphylococcus aureus; assay: Antimicrobial activity against Staphylococcus aureus INCQS 00015 ATCC 25923 assessed as zone of inhibition at 5 mg/ml after 18 to 24 hrs by disc diffusion method; assay type: functional; conditions: read-out: IZ
[3] = test system: Staphylococcus epidermidis; assay: Antimicrobial activity against Staphylococcus epidermidis INCQS 00016 ATCC 12228 assessed as zone of inhibition at 5 mg/ml after 18 to 24 hrs by disc diffusion method; assay type: functional; conditions: ATCC 12228 INCQS 00016, read-out: IZ
[4] = test system: Staphylococcus simulans; assay: Antimicrobial activity against Staphylococcus simulans INCQS 00254 ATCC 27851 assessed as zone of inhibition at 5 mg/ml after 18 to 24 hrs by disc diffusion method; assay type: functional; conditions: read-out: IZ
[5] = test system: Staphylococcus aureus; assay: Antimicrobial activity against methicillin-resistant Staphylococcus aureus BMB9393 assessed as zone of inhibition at 5 mg/ml after 18 to 24 hrs by disc diffusion method; assay type: functional; conditions: read-out: IZ
[6] = test system: Escherichia coli; assay: Antimicrobial activity against Escherichia coli INCQS 00033 ATCC 25922 assessed as zone of inhibition at 5 mg/ml after 18 to 24 hrs by disc diffusion method; assay type: functional; conditions: ATCC 25922 INCQS 00033, read-out: IZ
[7] = test system: Proteus mirabilis; assay: Antimicrobial activity against Proteus mirabilis INCQS 00095 ATCC 15290 assessed as zone of inhibition at 5 mg/ml after 18 to 24 hrs by disc diffusion method; assay type: functional; conditions: read-out: IZ
[8] = test system: Klebsiella pneumoniae; assay: Antimicrobial activity against Klebsiella pneumoniae INCQS 00083 ATCC 4352 assessed as zone of inhibition at 5 mg/ml after 18 to 24 hrs by disc diffusion method; assay type: functional; conditions: read-out: IZ
[9] = test system: Pseudomonas aeruginosa; assay: Antimicrobial activity against Pseudomonas aeruginosa INCQS 00099 ATCC 27853 assessed as zone of inhibition at 5 mg/ml after 18 to 24 hrs by disc diffusion method; assay type: functional; conditions: read-out: IZ
[10] = test system: Escherichia coli; assay: Antimicrobial activity against Escherichia coli INCQS 00033 ATCC 25922 after 24 hrs by microdilution assay; assay type: functional; conditions: ATCC 25922 INCQS 00033, 24 h
[11] = test system: Pseudomonas aeruginosa; assay: Antimicrobial activity against Pseudomonas aeruginosa INCQS 00099 ATCC 27853 after 24 hrs by microdilution assay; assay type: functional; conditions: INCQS 00099 ATCC 27853, 24 h
[12] = test system: Escherichia coli; assay: Bactericidal activity against Escherichia coli INCQS 00033 ATCC 25922 incubated for 24 hrs followed by transfer of microbial suspension to agar plates and measured after 24 hrs post transfer by resazurin dye-based colorimetric analysis; assay type: functional; conditions: ATCC 25922 INCQS 00033, 24 h, read-out: MBC99.9
How it was run: (§1)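 For MBC, 10 µL from each clear MIC well was plated on agar and incubated 24 h at 37°C. MBC is the minimum concentration inhibiting 99.9% of growth. […] Triplicate.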

[13] = test system: Pseudomonas aeruginosa; assay: Bactericidal activity against Pseudomonas aeruginosa INCQS 00099 ATCC 27853 incubated for 24 hrs followed by transfer of microbial suspension to agar plates and measured after 24 hrs post transfer by resazurin dye-based colorimetric analysis; assay type: functional; conditions: INCQS 00099 ATCC 27853, 24 h, read-out: MBC99.9; how it was run: as §1
[14] = test system: Escherichia coli; assay: Ratio of MBC99.9 to MIC for Escherichia coli INCQS 00033 ATCC 25922; assay type: functional, ATCC 25922 INCQS 00033
How it was run: (§2)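 MBC/MIC ratio from the 24 h, 37°C microdilution MIC and the agar-plating MBC (99.9% growth inhibition). A ratio ≤2 was classed as bactericidal and ≥4 as bacteriostatic.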

[15] = Hemolytic activity against human erythrocytes assessed as hemolysis at 200 ug/ml after 3 hrs by spectrophotometric analysis relative to control; assay type: ADME, cell-based, Erythrocyte; conditions: read-out: Activity
How it was run: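 Erythrocytes collected in citrate tubes, washed three times with PBS pH 7.4 by centrifugation and resuspended in PBS. Incubated with compounds at 200 µg/mL for 3 h at 37°C. Released hemoglobin was read in the supernatant at 545 nm against 1% Triton X-100 (complete lysis) and 1% DMSO (negative control). Below 10% hemolysis was taken as hemocompatible. Three independent experiments.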

[16] = test system: Staphylococcus aureus; assay: Antimicrobial activity against Staphylococcus aureus INCQS 00015 ATCC 25923 at 256 ug/ml after 24 hrs by microdilution assay; assay type: functional, organism-based
[17] = test system: Staphylococcus epidermidis; assay: Antimicrobial activity against Staphylococcus epidermidis INCQS 00016 ATCC 12228 at 256 ug/ml after 24 hrs by microdilution assay; assay type: functional, organism-based; conditions: ATCC 12228 INCQS 00016
[18] = test system: Staphylococcus simulans; assay: Antimicrobial activity against Staphylococcus simulans INCQS 00254 ATCC 27851 at 256 ug/ml after 24 hrs by microdilution assay; assay type: functional, organism-based
[19] = test system: Staphylococcus aureus; assay: Antimicrobial activity against methicillin-resistant Staphylococcus aureus BMB9393 at 256 ug/ml after 24 hrs by microdilution assay; assay type: functional, organism-based
[20] = test system: Staphylococcus aureus; assay: Bactericidal activity against Staphylococcus aureus INCQS 00015 ATCC 25923 at 256 ug/ml incubated for 24 hrs followed by transfer of microbial suspension to agar plates and measured after 24 hrs post transfer by resazurin dye-based colorimetric analysis; assay type: functional, organism-based; how it was run: as §1
[21] = test system: Staphylococcus epidermidis; assay: Bactericidal activity against Staphylococcus epidermidis INCQS 00016 ATCC 12228 at 256 ug/ml incubated for 24 hrs followed by transfer of microbial suspension to agar plates and measured after 24 hrs post transfer by resazurin dye-based colorimetric analysis; assay type: functional, organism-based; conditions: ATCC 12228 INCQS 00016; how it was run: as §1
[22] = test system: Staphylococcus simulans; assay: Bactericidal activity against Staphylococcus simulans INCQS 00254 ATCC 27851 at 256 ug/ml incubated for 24 hrs followed by transfer of microbial suspension to agar plates and measured after 24 hrs post transfer by resazurin dye-based colorimetric analysis; assay type: functional, organism-based; how it was run: as §1
[23] = test system: Staphylococcus aureus; assay: Bactericidal activity against methicillin-resistant Staphylococcus aureus BMB9393 at 256 ug/ml incubated for 24 hrs followed by transfer of microbial suspension to agar plates and measured after 24 hrs post transfer by resazurin dye-based colorimetric analysis; assay type: functional, organism-based
How it was run: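 From MIC wells with no visible growth, 10 µL is transferred to agar plates and incubated 24 h at 37°C. MBC is the minimum concentration inhibiting 99.9% of growth. […] Triplicate.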

[24] = test system: Pseudomonas aeruginosa; assay: Ratio of MBC99.9 to MIC for Pseudomonas aeruginosa INCQS 00099 ATCC 27853; assay type: functional; how it was run: as §2

Row | Structure (SMILES) | zone of inhibition at 5000 µg/mL [1] | zone of inhibition at 5000 µg/mL [2] | zone of inhibition at 5000 µg/mL [3] | zone of inhibition at 5000 µg/mL [4] | zone of inhibition at 5000 µg/mL [5] | zone of inhibition at 5000 µg/mL [6] | zone of inhibition at 5000 µg/mL [7] | zone of inhibition at 5000 µg/mL [8] | zone of inhibition at 5000 µg/mL [9] | MIC [10] | MIC [11] | MBC [12] | MBC [13] | Ratio [14] | hemolysis at 3 h, 200 ug/ml [15] | Activity [16] | Activity [17] | Activity [18] | Activity [19] | Activity [20] | also measured
1 | CO[C@@H]1O[C@H](CNC2=C(Cl)C(=O)c3ccccc3C2=O)[C@H]2OC(C)(C)O[C@@H]12 | 0 mm | 0 mm | 9 mm | 7 mm | 0 mm | 10 mm | 0 mm | 0 mm | 9 mm | 8 µg/mL (≈ 20.3 µM) | 32 µg/mL (≈ 81.3 µM) | 8 µg/mL (≈ 20.3 µM) | 32 µg/mL (≈ 81.3 µM) | 1 | < 10% | inactive | inactive | inactive | inactive | inactive | Activity [21]: inactive; Activity [22]: inactive; Activity [23]: inactive
2 | CC1(C)O[C@H]2[C@@H](O1)[C@@H](CNC1=C(Cl)C(=O)c3ccccc3C1=O)O[C@@H]1OC(C)(C)O[C@@H]12 | 0 mm | 9 mm | 8 mm | 0 mm | 0 mm | 12 mm | 0 mm | 0 mm | 13 mm | 16 µg/mL (≈ 35.6 µM) | 32 µg/mL (≈ 71.1 µM) | 16 µg/mL (≈ 35.6 µM) | 32 µg/mL (≈ 71.1 µM) | 1 | < 10% | inactive | inactive | inactive | inactive | inactive | Ratio [24]: 1; Activity [21]: inactive; Activity [22]: inactive; Activity [23]: inactive
3 | CC1(C)O[C@H]2O[C@H](CNC3=C(Cl)C(=O)c4ccccc4C3=O)[C@H](O)[C@H]2O1 | 0 mm | 14 mm | 15 mm | 13 mm | 0 mm | 17 mm | 0 mm | 0 mm | 21 mm | 4 µg/mL (≈ 10.5 µM) | 8 µg/mL (≈ 21.1 µM) | 4 µg/mL (≈ 10.5 µM) | 8 µg/mL (≈ 21.1 µM) | 1 | 10.1 to 14.4% | inactive | inactive | inactive | inactive | inactive | Ratio [24]: 1; Activity [21]: inactive; Activity [22]: inactive; Activity [23]: inactive
